According to ChEMBL document CHEMBL1287807, “Novel TNF-α converting enzyme (TACE) inhibitors as potential treatment for inflammatory diseases” (Bioorg Med Chem Lett, 2010):
Values belong to the molecule of their own block, whether it stands above or below them.

Columns and labels:
[1] = molecular target: Disintegrin and metalloproteinase domain-containing protein 17 (Homo sapiens, UniProt P78536); experiment: Inhibition of TACE
[2] = test system: Blood; experiment: Antiinflammatory activity in human whole blood assessed as inhibition of LPS-induced TNFalpha production after 3.5 hrs by ELISA; format: functional
Method in brief: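 Human whole blood, diluted 1:1 in serum-free RPMI with L-glutamine, Pen-Strep and HEPES, is preincubated with compound for 1 h at 37 °C. It is then stimulated with LPS. Supernatant is harvested after 3.5 h incubation, and TNF-α concentration is measured by ELISA.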

[3] = molecular target: T1, Interstitial collagenase (Homo sapiens, UniProt P03956); experiment: Inhibition of MMP1
T1 sequence (P03956 whole entry): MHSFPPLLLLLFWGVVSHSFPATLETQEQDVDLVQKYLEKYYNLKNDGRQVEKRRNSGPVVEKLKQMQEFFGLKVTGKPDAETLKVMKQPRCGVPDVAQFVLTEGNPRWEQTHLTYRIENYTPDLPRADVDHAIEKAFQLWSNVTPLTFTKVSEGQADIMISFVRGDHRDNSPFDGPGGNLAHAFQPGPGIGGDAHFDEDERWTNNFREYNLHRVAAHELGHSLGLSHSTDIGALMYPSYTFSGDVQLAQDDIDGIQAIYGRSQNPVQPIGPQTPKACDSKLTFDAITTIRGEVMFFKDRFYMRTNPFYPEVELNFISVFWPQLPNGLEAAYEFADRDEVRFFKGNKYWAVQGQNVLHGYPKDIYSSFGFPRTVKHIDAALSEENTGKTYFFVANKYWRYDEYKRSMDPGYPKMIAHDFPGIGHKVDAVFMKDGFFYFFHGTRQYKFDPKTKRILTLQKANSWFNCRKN

[4] = molecular target: 72 kDa type IV collagenase (Homo sapiens, UniProt P08253); experiment: Inhibition of MMP2
Sequence of 72 kDa type IV collagenase (P08253 whole entry): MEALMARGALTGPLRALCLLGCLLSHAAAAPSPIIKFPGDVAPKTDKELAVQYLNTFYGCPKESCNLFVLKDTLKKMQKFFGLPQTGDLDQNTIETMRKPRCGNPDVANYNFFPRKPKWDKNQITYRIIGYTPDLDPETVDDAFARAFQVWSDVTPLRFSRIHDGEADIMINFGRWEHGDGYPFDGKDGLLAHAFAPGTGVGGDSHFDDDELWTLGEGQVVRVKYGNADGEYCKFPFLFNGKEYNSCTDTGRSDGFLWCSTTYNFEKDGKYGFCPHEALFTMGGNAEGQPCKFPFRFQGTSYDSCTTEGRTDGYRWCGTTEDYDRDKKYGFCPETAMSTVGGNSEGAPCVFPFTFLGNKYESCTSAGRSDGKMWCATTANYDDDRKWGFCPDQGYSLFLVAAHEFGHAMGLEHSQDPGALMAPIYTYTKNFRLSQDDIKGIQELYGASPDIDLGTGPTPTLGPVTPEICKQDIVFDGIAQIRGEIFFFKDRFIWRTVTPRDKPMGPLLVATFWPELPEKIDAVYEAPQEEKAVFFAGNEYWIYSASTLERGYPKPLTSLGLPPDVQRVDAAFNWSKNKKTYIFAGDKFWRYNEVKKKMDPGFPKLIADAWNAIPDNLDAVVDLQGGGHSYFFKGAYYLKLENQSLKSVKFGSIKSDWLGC

[5] = molecular target: Stromelysin-1 (Homo sapiens, UniProt P08254); experiment: Inhibition of MMP3
Sequence of Stromelysin-1 (P08254 whole entry): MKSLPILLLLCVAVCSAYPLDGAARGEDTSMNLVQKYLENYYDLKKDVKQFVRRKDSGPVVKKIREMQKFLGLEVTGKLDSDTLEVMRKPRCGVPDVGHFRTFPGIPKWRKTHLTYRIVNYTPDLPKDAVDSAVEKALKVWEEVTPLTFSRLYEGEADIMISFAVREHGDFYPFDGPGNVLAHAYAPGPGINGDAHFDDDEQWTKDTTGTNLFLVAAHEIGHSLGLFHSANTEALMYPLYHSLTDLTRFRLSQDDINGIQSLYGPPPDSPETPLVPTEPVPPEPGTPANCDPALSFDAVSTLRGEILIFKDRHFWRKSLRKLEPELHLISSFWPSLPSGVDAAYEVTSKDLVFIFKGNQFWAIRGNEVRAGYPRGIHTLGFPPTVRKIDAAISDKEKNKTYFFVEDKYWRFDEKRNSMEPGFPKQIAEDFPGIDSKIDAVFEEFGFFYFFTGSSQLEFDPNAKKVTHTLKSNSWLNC

[6] = molecular target: T2, Matrilysin (Homo sapiens, UniProt P09237); experiment: Inhibition of MMP7
T2 sequence (P09237 whole entry): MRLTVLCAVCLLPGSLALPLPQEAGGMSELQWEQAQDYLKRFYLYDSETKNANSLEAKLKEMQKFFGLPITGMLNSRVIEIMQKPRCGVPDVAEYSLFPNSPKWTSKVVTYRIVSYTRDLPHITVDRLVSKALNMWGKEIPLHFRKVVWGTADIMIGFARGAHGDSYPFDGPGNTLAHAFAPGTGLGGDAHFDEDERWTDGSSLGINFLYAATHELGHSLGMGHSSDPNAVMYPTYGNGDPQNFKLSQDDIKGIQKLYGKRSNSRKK

[7] = molecular target: Matrix metalloproteinase-9 (Homo sapiens, UniProt P14780); experiment: Inhibition of MMP9
Sequence of Matrix metalloproteinase-9 (P14780 whole entry): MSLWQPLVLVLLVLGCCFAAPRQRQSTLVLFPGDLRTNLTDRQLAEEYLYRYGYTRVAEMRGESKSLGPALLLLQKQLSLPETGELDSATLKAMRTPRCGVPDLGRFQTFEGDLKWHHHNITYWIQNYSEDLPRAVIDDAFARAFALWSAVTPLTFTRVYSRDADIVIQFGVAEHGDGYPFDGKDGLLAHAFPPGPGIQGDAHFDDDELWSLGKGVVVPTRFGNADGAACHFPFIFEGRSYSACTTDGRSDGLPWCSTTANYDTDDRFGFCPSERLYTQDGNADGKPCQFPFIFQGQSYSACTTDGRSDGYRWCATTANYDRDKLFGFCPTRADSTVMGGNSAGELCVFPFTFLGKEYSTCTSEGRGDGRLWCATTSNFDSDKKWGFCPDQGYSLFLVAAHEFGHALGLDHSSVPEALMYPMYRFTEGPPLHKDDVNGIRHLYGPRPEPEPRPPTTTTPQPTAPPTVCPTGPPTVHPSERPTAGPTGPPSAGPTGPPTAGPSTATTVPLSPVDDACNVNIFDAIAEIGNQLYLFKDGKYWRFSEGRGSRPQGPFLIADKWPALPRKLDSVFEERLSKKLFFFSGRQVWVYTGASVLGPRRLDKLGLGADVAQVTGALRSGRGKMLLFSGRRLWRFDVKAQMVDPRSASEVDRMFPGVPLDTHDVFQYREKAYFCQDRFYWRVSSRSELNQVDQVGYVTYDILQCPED

[8] = molecular target: Collagenase 3 (Homo sapiens, UniProt P45452); experiment: Inhibition of MMP13
[9] = molecular target: T3, Disintegrin and metalloproteinase domain-containing protein 10 (Homo sapiens, UniProt O14672); experiment: Inhibition of ADAM10
T3 sequence (O14672 whole entry): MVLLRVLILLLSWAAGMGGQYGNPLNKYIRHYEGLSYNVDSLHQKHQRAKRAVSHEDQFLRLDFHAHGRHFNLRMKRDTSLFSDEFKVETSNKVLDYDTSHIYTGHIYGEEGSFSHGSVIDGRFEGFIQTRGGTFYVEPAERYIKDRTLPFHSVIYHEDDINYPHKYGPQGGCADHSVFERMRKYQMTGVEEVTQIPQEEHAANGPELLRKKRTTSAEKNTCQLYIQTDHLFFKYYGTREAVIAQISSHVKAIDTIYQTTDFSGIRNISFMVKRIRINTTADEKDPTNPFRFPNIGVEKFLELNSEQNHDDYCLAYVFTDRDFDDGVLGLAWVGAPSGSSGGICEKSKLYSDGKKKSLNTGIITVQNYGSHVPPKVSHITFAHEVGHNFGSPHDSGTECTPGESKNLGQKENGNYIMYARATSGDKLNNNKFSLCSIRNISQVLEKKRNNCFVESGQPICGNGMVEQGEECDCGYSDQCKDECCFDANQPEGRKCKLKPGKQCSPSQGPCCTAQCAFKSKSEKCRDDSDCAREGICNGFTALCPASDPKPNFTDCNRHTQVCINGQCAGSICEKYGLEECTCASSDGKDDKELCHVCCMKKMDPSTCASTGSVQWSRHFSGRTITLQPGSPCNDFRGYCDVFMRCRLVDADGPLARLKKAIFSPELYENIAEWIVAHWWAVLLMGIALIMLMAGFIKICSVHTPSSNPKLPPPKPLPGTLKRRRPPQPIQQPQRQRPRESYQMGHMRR

[10] = AUC in rat at 3 mg/kg, iv; format: ADME, organism-based; design: dose 3 mg/kg, route intravenous; details: plasma
Method in brief: (§1)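 Compound dosed as its Na+ salt, intravenously or orally, at the dose given in each line. AUC is reported in uM.h.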

[11] = Half life in rat at 3 mg/kg, iv; format: ADME, organism-based; design: dose 3 mg/kg, route intravenous; details: in vivo
[12] = Clearance in rat at 3 mg/kg, iv; format: ADME, organism-based; design: dose 3 mg/kg, route intravenous; details: in vivo
[13] = AUC in rat at 10 mg/kg, po; format: ADME, organism-based; design: dose 10 mg/kg, route oral; details: plasma; method in brief: as §1
[14] = Tmax in rat at 10 mg/kg, po; format: ADME, organism-based; design: dose 10 mg/kg, route oral; details: in vivo
[15] = Oral bioavailability in rat at 10 mg/kg; format: ADME, organism-based; details: in vivo
[16] = AUC in dog at 0.5 mg/kg, iv; format: ADME, organism-based, Canis lupus familiaris; design: dose 0.5 mg/kg, route intravenous; details: plasma
[17] = Half life in dog at 0.5 mg/kg, iv; format: ADME, organism-based, Canis lupus familiaris; design: dose 0.5 mg/kg, route intravenous; details: in vivo
[18] = Clearance in dog at 0.5 mg/kg, iv; format: ADME, organism-based, Canis lupus familiaris; design: dose 0.5 mg/kg, route intravenous; details: in vivo
[19] = AUC in dog at 5 mg/kg, po; format: ADME, organism-based, Canis lupus familiaris; design: dose 5 mg/kg, route oral; details: plasma
[20] = Tmax in dog at 5 mg/kg, po; format: ADME, organism-based, Canis lupus familiaris; design: dose 5 mg/kg, route oral; details: in vivo
[21] = Oral bioavailability in dog at 5 mg/kg; format: ADME, organism-based, Canis lupus familiaris; details: in vivo
[22] = AUC in monkey at 1 mg/kg, iv; format: ADME, organism-based, Macaca mulatta; design: dose 1 mg/kg, route intravenous; details: rhesus monkey, plasma; method in brief: as §1
[23] = Half life in monkey at 1 mg/kg, iv; format: ADME, organism-based, Macaca mulatta; design: dose 1 mg/kg, route intravenous; details: rhesus monkey, in vivo
[24] = Clearance in monkey at 1 mg/kg, iv; format: ADME, organism-based, Macaca mulatta; design: dose 1 mg/kg, route intravenous; details: rhesus monkey, in vivo
[25] = AUC in monkey at 3 mg/kg, po; format: ADME, organism-based, Macaca mulatta; design: dose 3 mg/kg, route oral; details: rhesus monkey, plasma; method in brief: as §1
[26] = Tmax in monkey at 3 mg/kg, po; format: ADME, organism-based, Macaca mulatta; design: dose 3 mg/kg, route oral; details: rhesus monkey, in vivo
[27] = Oral bioavailability in monkey at 3 mg/kg; format: ADME, organism-based, Macaca mulatta; details: rhesus monkey, in vivo

Sequence of Disintegrin and metalloproteinase domain-containing protein 17 (P78536 whole entry, the tested form may be a part): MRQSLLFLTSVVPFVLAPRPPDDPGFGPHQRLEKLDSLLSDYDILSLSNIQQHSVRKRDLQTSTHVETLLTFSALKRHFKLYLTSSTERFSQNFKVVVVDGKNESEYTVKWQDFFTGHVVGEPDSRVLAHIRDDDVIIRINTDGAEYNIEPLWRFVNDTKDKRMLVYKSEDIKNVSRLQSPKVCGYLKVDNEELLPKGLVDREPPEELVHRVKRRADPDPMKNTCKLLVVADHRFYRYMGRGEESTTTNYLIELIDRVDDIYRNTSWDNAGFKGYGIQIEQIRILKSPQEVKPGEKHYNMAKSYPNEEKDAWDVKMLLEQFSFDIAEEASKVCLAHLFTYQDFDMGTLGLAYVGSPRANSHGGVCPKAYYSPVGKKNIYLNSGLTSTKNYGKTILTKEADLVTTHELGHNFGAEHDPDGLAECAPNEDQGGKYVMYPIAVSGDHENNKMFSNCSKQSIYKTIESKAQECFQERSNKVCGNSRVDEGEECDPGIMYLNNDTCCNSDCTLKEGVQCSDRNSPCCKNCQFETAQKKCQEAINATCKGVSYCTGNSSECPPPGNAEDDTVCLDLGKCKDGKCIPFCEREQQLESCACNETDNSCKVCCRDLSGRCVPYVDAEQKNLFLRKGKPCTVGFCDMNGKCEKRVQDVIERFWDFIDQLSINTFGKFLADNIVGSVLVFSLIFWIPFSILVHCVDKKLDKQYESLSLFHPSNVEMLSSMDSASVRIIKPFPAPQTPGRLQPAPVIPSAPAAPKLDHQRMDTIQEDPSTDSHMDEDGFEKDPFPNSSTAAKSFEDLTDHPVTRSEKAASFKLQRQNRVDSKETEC

SMILES: COc1ccc2c(c1)C(=O)N(C[C@@]1(C#Cc3ccc4cc[nH]c4c3)NC(=O)NC1=O)C2
Ki [1]: 0.19 nM
Activity [2]: 2965 nM

SMILES: COc1ccc2c(c1)C(=O)N(C[C@@]1(C#Cc3cccc(C#N)c3)NC(=O)NC1=O)C2
Ki [1]: 0.06 nM
Activity [2]: 273 nM

SMILES: COc1ccc2c(c1)C(=O)N(C[C@@]1(C#Cc3ccc(/C(=N/O)N4CCN(C)CC4)cc3)NC(=O)NC1=O)C2
Ki [1]: 0.22 nM
Activity [2]: 33 nM

SMILES: COc1ccc2c(c1)C(=O)N(C[C@@]1(C#Cc3ccc4[nH]cnc4c3)NC(=O)NC1=O)C2
Ki [1]: 0.6 nM
Activity [2]: 211 nM

SMILES: CCN1CCN(c2ccc(O)c(-c3ccc(C#C[C@]4(CN5Cc6ccc(OC)cc6C5=O)NC(=O)NC4=O)cc3F)n2)CC1
Ki [1]: 0.1 nM
Activity [2]: 40 nM

SMILES: COc1ccc2c(c1)C(=O)N(C[C@@]1(C#Cc3ccc4cnn(C)c4c3)NC(=O)NC1=O)C2
Ki [1]: 0.52 nM
Activity [2]: 10400 nM

SMILES: COc1ccc2c(c1)C(=O)N(C[C@@]1(C#Cc3ccc4[nH]ccc4c3)NC(=O)NC1=O)C2
Ki [1]: 0.17 nM
Activity [2]: 751 nM

SMILES: COc1ccc2c(c1)C(=O)N(C[C@@]1(C#Cc3cccc(C)c3)NC(=O)NC1=O)C2
Ki [1]: 0.72 nM
Activity [2]: 5148 nM

SMILES: COc1ccc2c(c1)C(=O)N(C[C@@]1(C#Cc3ccccc3C)NC(=O)NC1=O)C2
Ki [1]: 2 nM
Activity [2]: 3142 nM

SMILES: COc1ccc2c(c1)C(=O)N(C[C@@]1(C#Cc3ccc(CC4CCN(C)CC4)nc3)NC(=O)NC1=O)C2
Ki [1]: 0.47 nM
Activity [2]: 195 nM

The remaining molecules from weak to strong by Ki [1], led by results:

Ki [1]: 2.78 nM
SMILES: COc1ccc2c(c1)C(=O)N(C[C@@]1(C#Cc3ccccc3C(N)=O)NC(=O)NC1=O)C2
Activity [2]: 5311 nM

Ki [1]: 2.55 nM
SMILES: COc1ccc2c(c1)C(=O)N(C[C@@]1(C#Cc3ccc(C(=O)NC4CC4)cc3)NC(=O)NC1=O)C2
Activity [2]: 487 nM

Ki [1]: 0.62 nM
IC50 [3]: 5200 nM
IC50 [4]: 431 nM
IC50 [5]: 5800 nM
IC50 [6]: > 40000 nM
IC50 [7]: 1010 nM
IC50 [8]: 2920 nM
IC50 [9]: 22 nM
AUC [10]: 7.3 µM·h
half-life [11]: 2.2 h
clearance [12]: 317 mL/min/kg
AUC [13]: 4 µM·h
Tmax [14]: 2.2 h
bioavailability [15]: 15%
AUC [16]: 1.3 µM·h
half-life [17]: 0.9 h
clearance [18]: 317 mL/min/kg
AUC [19]: 1.1 µM·h
Tmax [20]: 6 min
bioavailability [21]: 9%
AUC [22]: 3.8 µM·h
half-life [23]: 2.4 h
clearance [24]: 217 mL/min/kg
AUC [25]: 2.6 µM·h
Tmax [26]: 1.2 h
bioavailability [27]: 23%
SMILES: COc1ccc2c(c1)C(=O)N(C[C@@]1(C#Cc3cccnc3)NC(=O)NC1=O)C2
Activity [2]: 220 nM

Ki [1]: 0.5 nM
SMILES: COc1ccc2c(c1)C(=O)N(C[C@@]1(C#Cc3cccc(C(C)C)c3)NC(=O)NC1=O)C2
Activity [2]: 19000 nM

Ki [1]: 0.16 nM
SMILES: CCN1CCN(/C(=N\O)c2ccc(C#C[C@]3(CN4Cc5ccc(OC)cc5C4=O)NC(=O)NC3=O)cc2)CC1
Activity [2]: 20 nM
